Source: ChEMBL document CHEMBL3763086, “Salicylanilide N-monosubstituted carbamates: Synthesis and in vitro antimicrobial activity” (2016)
In brackets after ≈: the same amount, converted by molar mass.

What was measured:
Format in all cases: functional
[1] = test system: Trichophyton mentagrophytes; experiment: Antifungal activity against Trichophyton mentagrophytes 445 after 72 hrs by microbroth dilution method; conditions: Trichophyton mentagrophytes, 445, 72 h
Escherichia coli [2] = experiment: Antibacterial activity against Escherichia coli CCM 4517 after 24 hrs by microbroth dilution method; conditions: CCM 4517, 24 h
Procedure, shortened: (§1)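 Microbroth dilution modified per M07-A07 in Mueller-Hinton broth, pH 7.4 (±0.2). Inoculum in sterile water adjusted to 0.5 McFarland. MIC taken as growth reduction of at least 90% (IC90) versus control, read visually and at 540 nm after 24 and 48 h incubation in the dark.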

Klebsiella pneumoniae [3] = experiment: Antibacterial activity against ESBL-positive Klebsiella pneumoniae J 14368/08 after 24 hrs by microbroth dilution method; conditions: J 14368/08, 24 h; procedure, shortened: as §1
Candida albicans [4] = experiment: Antifungal activity against Candida albicans ATCC 44859 after 48 hrs by microbroth dilution method; conditions: ATCC 44859, 48 h
Lichtheimia corymbifera [5] = experiment: Antifungal activity against Absidia corymbifera 272 after 48 hrs by microbroth dilution method; conditions: Lichtheimia corymbifera, 272, 48 h
[6] = test system: Trichophyton mentagrophytes; experiment: Antifungal activity against Trichophyton mentagrophytes 445 after 120 hrs by microbroth dilution method; conditions: Trichophyton mentagrophytes, 445, 120 h
Nakaseomyces glabratus [7] = experiment: Antifungal activity against Candida glabrata 20/I after 24 hrs by microbroth dilution method
Candida tropicalis [8] = experiment: Antifungal activity against Candida tropicalis 156 after 48 hrs by microbroth dilution method; conditions: Candida tropicalis, 156, 48 h
Pichia kudriavzevii [9] = experiment: Antifungal activity against Candida krusei E28 after 48 hrs by microbroth dilution method; conditions: E28, 48 h
Trichosporon asahii [10] = experiment: Antifungal activity against Trichosporon asahii 1188 after 24 hrs by microbroth dilution method; conditions: Trichosporon asahii, 1188, 24 h
Trichosporon asahii [11] = experiment: Antifungal activity against Trichosporon asahii 1188 after 48 hrs by microbroth dilution method; conditions: Trichosporon asahii, 1188, 48 h
Nakaseomyces glabratus [12] = experiment: Antifungal activity against Candida glabrata 20/I after 48 hrs by microbroth dilution method
Staphylococcus aureus [13] = experiment: Antibacterial activity against Staphylococcus aureus CCM 4516/08 after 24 hrs by microbroth dilution method; conditions: CCM 4516/08, 24 h; procedure, shortened: as §1
Pichia kudriavzevii [14] = experiment: Antifungal activity against Candida krusei E28 after 24 hrs by microbroth dilution method; conditions: E28, 24 h
Candida tropicalis [15] = experiment: Antifungal activity against Candida tropicalis 156 after 24 hrs by microbroth dilution method; conditions: Candida tropicalis, 156, 24 h
Enterococcus sp. [16] = experiment: Antibacterial activity against Enterococcus sp. J 14365/08 after 48 hrs by microbroth dilution method; conditions: J 14365/08, 48 h; procedure, shortened: as §1
Escherichia coli [17] = experiment: Antibacterial activity against Escherichia coli CCM 4517 after 48 hrs by microbroth dilution method; conditions: CCM 4517, 48 h; procedure, shortened: as §1
Enterococcus sp. [18] = experiment: Antibacterial activity against Enterococcus sp. J 14365/08 after 24 hrs by microbroth dilution method; conditions: J 14365/08, 24 h; procedure, shortened: as §1
Staphylococcus aureus [19] = experiment: Antibacterial activity against methicillin-resistant Staphylococcus aureus H 5996/08 after 48 hrs by microbroth dilution method; conditions: H 5996/08, 48 h
Procedure, shortened: (§2)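 Microdilution broth method modified after M07-A07 in Mueller-Hinton broth adjusted to pH 7.4 (±0.2). Inoculum prepared in sterile water to 0.5 McFarland (1.5 × 10^8 CFU/mL). MIC taken as growth reduction versus control (IC95 per table header), read visually and spectrophotometrically at 540 nm after 24 and 48 h incubation in the dark.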

Staphylococcus aureus [20] = experiment: Antibacterial activity against Staphylococcus aureus CCM 4516/08 after 48 hrs by microbroth dilution method; conditions: CCM 4516/08, 48 h; procedure, shortened: as §2
Candida albicans [21] = experiment: Antifungal activity against Candida albicans ATCC 44859 after 24 hrs by microbroth dilution method; conditions: ATCC 44859, 24 h
Klebsiella pneumoniae [22] = experiment: Antibacterial activity against Klebsiella pneumoniae D 11750/08 after 24 hrs by microbroth dilution method; conditions: D 11750/08, 24 h; procedure, shortened: as §1
[23] = test system: Staphylococcus epidermidis; experiment: Antibacterial activity against Staphylococcus epidermidis H 6966/08 after 48 hrs by microbroth dilution method; conditions: H 6966/08, 48 h; procedure, shortened: as §1
Klebsiella pneumoniae [24] = experiment: Antibacterial activity against Klebsiella pneumoniae D 11750/08 after 48 hrs by microbroth dilution method; conditions: D 11750/08, 48 h; procedure, shortened: as §1
Staphylococcus aureus [25] = experiment: Antibacterial activity against methicillin-resistant Staphylococcus aureus H 5996/08 after 24 hrs by microbroth dilution method; conditions: H 5996/08, 24 h; procedure, shortened: as §2
Lichtheimia corymbifera [26] = experiment: Antifungal activity against Absidia corymbifera 272 after 24 hrs by microbroth dilution method; conditions: Lichtheimia corymbifera, 272, 24 h
Klebsiella pneumoniae [27] = experiment: Antibacterial activity against ESBL-positive Klebsiella pneumoniae J 14368/08 after 48 hrs by microbroth dilution method; conditions: J 14368/08, 48 h; procedure, shortened: as §1
[28] = test system: Staphylococcus epidermidis; experiment: Antibacterial activity against Staphylococcus epidermidis H 6966/08 after 24 hrs by microbroth dilution method; conditions: H 6966/08, 24 h; procedure, shortened: as §1

| SMILES | MIC [1] [µM] | MIC (Escherichia coli [2]) [µM] | MIC (Klebsiella pneumoniae [3]) [µM] | MIC (Candida albicans [4]) [µM] | MIC (Lichtheimia corymbifera [5]) [µM] | MIC [6] [µM] | MIC (Nakaseomyces glabratus [7]) [µM] | MIC (Candida tropicalis [8]) [µM] | MIC (Pichia kudriavzevii [9]) [µM] | MIC (Trichosporon asahii [10]) [µM] | MIC (Trichosporon asahii [11]) [µM] | MIC (Nakaseomyces glabratus [12]) [µM] | MIC (Staphylococcus aureus [13]) [µM] | MIC (Pichia kudriavzevii [14]) [µM] | MIC (Candida tropicalis [15]) [µM] | MIC (Enterococcus sp. [16]) [µM] | MIC (Escherichia coli [17]) [µM] | MIC (Enterococcus sp. [18]) [µM] | MIC (Staphylococcus aureus [19]) [µM] | MIC (Staphylococcus aureus [20]) [µM] | other results |
| --- | --- | --- | --- | --- | --- | --- | --- | --- | --- | --- | --- | --- | --- | --- | --- | --- | --- | --- | --- | --- | --- |
| O=C(NCc1ccccc1)Oc1ccc(Cl)cc1C(=O)Nc1ccc(F)cc1 | 250 (≈ 99.7 µg/mL) | > 500 | > 500 | > 250 | > 250 | 250 (≈ 99.7 µg/mL) | 125 (≈ 49.9 µg/mL) | > 250 | > 250 | 125 (≈ 49.9 µg/mL) | > 250 | > 250 | 15.6 (≈ 6.23 µg/mL) | 250 (≈ 99.7 µg/mL) | > 250 | > 500 | > 500 | > 500 | 31.2 (≈ 12.5 µg/mL) | 15.6 (≈ 6.23 µg/mL) | MIC (Candida albicans [21]): 250 µM (≈ 99.7 µg/mL); MIC (Klebsiella pneumoniae [22]): > 500 µM; MIC [23]: 15.6 µM (≈ 6.23 µg/mL); MIC (Klebsiella pneumoniae [24]): > 500 µM; MIC (Staphylococcus aureus [25]): 15.6 µM (≈ 6.23 µg/mL); MIC (Lichtheimia corymbifera [26]): 250 µM (≈ 99.7 µg/mL); MIC (Klebsiella pneumoniae [27]): > 500 µM; MIC [28]: 15.6 µM (≈ 6.23 µg/mL) |
| O=C(NC1CCCCC1)Oc1ccc(Cl)cc1C(=O)Nc1ccc(Cl)cc1 | 7.81 (≈ 3.18 µg/mL) | > 125 | > 125 | > 125 | 125 (≈ 50.9 µg/mL) | 7.81 (≈ 3.18 µg/mL) | > 125 | > 125 | 125 (≈ 50.9 µg/mL) | 125 (≈ 50.9 µg/mL) | 125 (≈ 50.9 µg/mL) | > 125 | 1.95 (≈ 0.794 µg/mL) | 125 (≈ 50.9 µg/mL) | > 125 | > 125 | > 125 | > 125 | 15.6 (≈ 6.36 µg/mL) | 7.81 (≈ 3.18 µg/mL) | MIC (Candida albicans [21]): > 125 µM; MIC (Klebsiella pneumoniae [22]): > 125 µM; MIC [23]: 0.98 µM (≈ 0.399 µg/mL); MIC (Klebsiella pneumoniae [24]): > 125 µM; MIC (Staphylococcus aureus [25]): 3.9 µM (≈ 1.59 µg/mL); MIC (Lichtheimia corymbifera [26]): 125 µM (≈ 50.9 µg/mL); MIC (Klebsiella pneumoniae [27]): > 125 µM; MIC [28]: 0.98 µM (≈ 0.399 µg/mL) |
| O=C(NCCc1ccccc1)Oc1ccccc1C(=O)Nc1ccccc1 | 62.5 (≈ 22.5 µg/mL) | > 500 | > 500 | > 500 | > 500 | 62.5 (≈ 22.5 µg/mL) | 250 (≈ 90.1 µg/mL) | > 500 | 125 (≈ 45.1 µg/mL) | > 500 | > 500 | 250 (≈ 90.1 µg/mL) | 125 (≈ 45.1 µg/mL) | 125 (≈ 45.1 µg/mL) | > 500 | > 500 | > 500 | > 500 | 125 (≈ 45.1 µg/mL) | 125 (≈ 45.1 µg/mL) | MIC (Candida albicans [21]): > 500 µM; MIC (Klebsiella pneumoniae [22]): > 500 µM; MIC [23]: 125 µM (≈ 45.1 µg/mL); MIC (Klebsiella pneumoniae [24]): > 500 µM; MIC (Staphylococcus aureus [25]): 125 µM (≈ 45.1 µg/mL); MIC (Lichtheimia corymbifera [26]): > 500 µM; MIC (Klebsiella pneumoniae [27]): > 500 µM; MIC [28]: 125 µM (≈ 45.1 µg/mL) |
| O=C(Nc1ccccc1)Oc1ccc(Cl)cc1C(=O)Nc1ccc(F)cc1 | 3.9 (≈ 1.5 µg/mL) | > 500 | 250 (≈ 96.2 µg/mL) | > 250 | > 250 | 15.6 (≈ 6.01 µg/mL) | > 250 | > 250 | > 250 | > 250 | > 250 | > 250 | 7.81 (≈ 3.01 µg/mL) | > 250 | > 250 | 250 (≈ 96.2 µg/mL) | > 500 | 250 (≈ 96.2 µg/mL) | 7.81 (≈ 3.01 µg/mL) | 7.81 (≈ 3.01 µg/mL) | MIC (Candida albicans [21]): > 250 µM; MIC (Klebsiella pneumoniae [22]): 250 µM (≈ 96.2 µg/mL); MIC [23]: 7.81 µM (≈ 3.01 µg/mL); MIC (Klebsiella pneumoniae [24]): 250 µM (≈ 96.2 µg/mL); MIC (Staphylococcus aureus [25]): 7.81 µM (≈ 3.01 µg/mL); MIC (Lichtheimia corymbifera [26]): > 250 µM; MIC (Klebsiella pneumoniae [27]): 250 µM (≈ 96.2 µg/mL); MIC [28]: 7.81 µM (≈ 3.01 µg/mL) |
| O=C(NCCc1ccccc1)Oc1ccc(Cl)cc1C(=O)Nc1ccc(F)cc1 | > 500 | > 500 | > 500 | > 500 | > 500 | > 500 | 125 (≈ 51.6 µg/mL) | > 500 | > 500 | 125 (≈ 51.6 µg/mL) | > 500 | > 500 | 7.81 (≈ 3.22 µg/mL) | 125 (≈ 51.6 µg/mL) | > 500 | > 500 | > 500 | > 500 | 62.5 (≈ 25.8 µg/mL) | 15.6 (≈ 6.45 µg/mL) | MIC (Candida albicans [21]): 250 µM (≈ 103 µg/mL); MIC (Klebsiella pneumoniae [22]): > 500 µM; MIC [23]: 15.6 µM (≈ 6.45 µg/mL); MIC (Klebsiella pneumoniae [24]): > 500 µM; MIC (Staphylococcus aureus [25]): 15.6 µM (≈ 6.45 µg/mL); MIC (Lichtheimia corymbifera [26]): > 500 µM; MIC (Klebsiella pneumoniae [27]): > 500 µM; MIC [28]: 15.6 µM (≈ 6.45 µg/mL) |
